Legend:
[1] = molecular target: T1, Sodium-dependent serotonin transporter (Homo sapiens, UniProt P31645); assay: In vitro ability of compound to inhibit 5-HT re-uptake of radiolabeled [3H]-tritium transmitter into synaptosome; type: tissue-based, Brain
[2] = molecular target: T2, Sodium-dependent dopamine transporter (Homo sapiens, UniProt Q01959); assay: In vitro inhibition of DA re-uptake into synaptosome; type: functional, tissue-based, Brain
[3] = molecular target: Sodium-dependent serotonin transporter (Mus musculus) (UniProt Q60857); assay: In vivo potentiation of compound towards Serotonin transporter after po administration; type: functional, organism-based
Chain of Sodium-dependent serotonin transporter (Mus musculus) (Q60857 whole entry): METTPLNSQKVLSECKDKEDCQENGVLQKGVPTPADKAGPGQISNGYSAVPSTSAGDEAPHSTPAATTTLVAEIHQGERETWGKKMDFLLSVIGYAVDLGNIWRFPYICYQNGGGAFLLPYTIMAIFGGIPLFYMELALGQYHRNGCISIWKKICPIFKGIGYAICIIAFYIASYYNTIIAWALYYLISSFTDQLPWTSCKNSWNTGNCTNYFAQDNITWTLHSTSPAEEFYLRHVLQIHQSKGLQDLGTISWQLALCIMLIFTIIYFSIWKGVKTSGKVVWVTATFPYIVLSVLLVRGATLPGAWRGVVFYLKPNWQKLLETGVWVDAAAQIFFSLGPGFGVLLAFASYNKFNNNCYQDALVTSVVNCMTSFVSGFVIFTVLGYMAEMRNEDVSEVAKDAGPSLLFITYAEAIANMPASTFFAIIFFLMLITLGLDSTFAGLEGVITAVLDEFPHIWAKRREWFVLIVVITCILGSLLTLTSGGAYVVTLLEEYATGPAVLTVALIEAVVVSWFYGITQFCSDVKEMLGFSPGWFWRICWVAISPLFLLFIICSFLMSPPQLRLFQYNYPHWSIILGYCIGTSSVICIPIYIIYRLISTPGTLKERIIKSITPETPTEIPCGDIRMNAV
Summary of the method: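 Oral dosing, read-out from the 5-HTP test. The value is the minimum effective dose (EDmin) in mg/kg po.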

[4] = molecular target: T2, Sodium-dependent dopamine transporter; assay: Displacement of [3H]WIN-35428 from Dopamine transporter
Summary of the method: (§1)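 Radioligand binding: inhibitory binding constants measured against a known radiolabelled re-uptake inhibitor. Ligands were [3H]citalopram for SERT, [3H]WIN35,428 for DAT and [3H]nisoxetine for NET. Values are means of three experiments; minimum significant ratio < 3.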

[5] = molecular target: T1, Sodium-dependent serotonin transporter; assay: Displacement of [3H]-citalopram from Serotonin transporter; summary of the method: as §1
[6] = molecular target: T3, Sodium-dependent noradrenaline transporter (Homo sapiens, UniProt P23975); assay: Displacement of [3H]-Nisoxetine from norepinephrine transporter
T3 sequence (P23975 whole entry): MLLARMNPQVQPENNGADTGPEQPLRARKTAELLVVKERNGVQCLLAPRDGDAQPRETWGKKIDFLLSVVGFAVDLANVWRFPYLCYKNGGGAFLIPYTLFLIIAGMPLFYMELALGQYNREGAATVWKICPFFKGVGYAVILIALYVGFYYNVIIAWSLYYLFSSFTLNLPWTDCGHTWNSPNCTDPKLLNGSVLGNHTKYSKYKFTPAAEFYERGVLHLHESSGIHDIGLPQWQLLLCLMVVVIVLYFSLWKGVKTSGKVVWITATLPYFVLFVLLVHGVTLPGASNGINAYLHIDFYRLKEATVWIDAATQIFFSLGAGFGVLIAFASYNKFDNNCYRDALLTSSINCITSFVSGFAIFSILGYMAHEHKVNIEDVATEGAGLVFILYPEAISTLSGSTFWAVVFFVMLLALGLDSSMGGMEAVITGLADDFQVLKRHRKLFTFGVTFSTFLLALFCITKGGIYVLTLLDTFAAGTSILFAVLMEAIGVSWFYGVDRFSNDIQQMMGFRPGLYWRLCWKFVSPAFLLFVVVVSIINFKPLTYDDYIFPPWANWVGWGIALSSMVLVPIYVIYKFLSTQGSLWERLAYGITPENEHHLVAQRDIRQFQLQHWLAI

[7] = molecular target: T3, Sodium-dependent noradrenaline transporter; assay: Compound was tested for its ability to displace […] from norepinephrine transporter
[8] = molecular target: T3, Sodium-dependent noradrenaline transporter; assay: In vitro inhibition of [3H]NE re-uptake into synaptosome; type: functional, tissue-based, Brain
[9] = molecular target: Sodium-dependent noradrenaline transporter (Mus musculus) (UniProt O55192); assay: In vivo potentiation of compound towards norepinephrine transporter after po administration was determined in mouse using mouse apomorphine hypothermia; type: functional, organism-based
Chain of Sodium-dependent noradrenaline transporter (Mus musculus) (O55192 whole entry): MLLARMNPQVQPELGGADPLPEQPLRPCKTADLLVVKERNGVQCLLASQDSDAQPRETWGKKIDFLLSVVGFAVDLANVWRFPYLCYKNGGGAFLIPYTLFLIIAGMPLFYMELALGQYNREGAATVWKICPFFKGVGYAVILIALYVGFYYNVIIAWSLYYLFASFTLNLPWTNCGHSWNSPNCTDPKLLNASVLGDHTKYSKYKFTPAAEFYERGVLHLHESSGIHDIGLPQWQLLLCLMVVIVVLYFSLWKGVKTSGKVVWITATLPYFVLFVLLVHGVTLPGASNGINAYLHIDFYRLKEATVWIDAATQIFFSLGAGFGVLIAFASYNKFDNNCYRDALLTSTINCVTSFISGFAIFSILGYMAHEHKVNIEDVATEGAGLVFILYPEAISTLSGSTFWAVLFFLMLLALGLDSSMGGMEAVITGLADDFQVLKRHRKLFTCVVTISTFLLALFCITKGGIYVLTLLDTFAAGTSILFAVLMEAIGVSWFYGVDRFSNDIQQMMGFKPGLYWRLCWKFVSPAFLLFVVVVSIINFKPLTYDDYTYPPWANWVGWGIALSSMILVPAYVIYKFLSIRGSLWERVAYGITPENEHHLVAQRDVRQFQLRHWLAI
Summary of the method: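 Apomorphine (APO) test after oral administration. The result is expressed as the minimum effective dose (EDmin), mg/kg po.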

[10] = molecular target: Sodium-dependent dopamine transporter (Mus musculus) (UniProt Q61327); assay: In vivo potentiation of compound towards Dopamine transporter after po administration was determined in mouse using mouse locomotor activity […]; type: functional, organism-based
Chain of Sodium-dependent dopamine transporter (Mus musculus) (Q61327 whole entry): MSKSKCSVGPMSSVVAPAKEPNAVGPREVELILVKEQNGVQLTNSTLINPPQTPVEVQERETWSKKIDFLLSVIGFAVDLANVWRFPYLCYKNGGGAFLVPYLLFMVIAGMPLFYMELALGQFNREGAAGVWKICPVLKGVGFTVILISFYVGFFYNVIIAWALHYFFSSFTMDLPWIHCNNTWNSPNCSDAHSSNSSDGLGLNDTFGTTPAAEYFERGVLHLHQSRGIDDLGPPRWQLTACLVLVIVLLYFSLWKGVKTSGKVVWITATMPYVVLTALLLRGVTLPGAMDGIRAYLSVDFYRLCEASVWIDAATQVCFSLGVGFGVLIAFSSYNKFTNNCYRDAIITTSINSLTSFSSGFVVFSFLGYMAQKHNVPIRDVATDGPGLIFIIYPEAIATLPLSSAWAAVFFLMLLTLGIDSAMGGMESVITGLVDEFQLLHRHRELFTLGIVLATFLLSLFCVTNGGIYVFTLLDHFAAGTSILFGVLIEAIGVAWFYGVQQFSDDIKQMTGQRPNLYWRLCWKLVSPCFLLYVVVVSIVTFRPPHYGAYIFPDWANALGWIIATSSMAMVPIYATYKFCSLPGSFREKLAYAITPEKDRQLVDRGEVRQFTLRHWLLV
Summary of the method: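 Given by mouth and assessed in the MLA (locomotor activity) test. Reported as the minimum effective dose (EDmin), mg/kg po.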

T2 sequence (Q01959 whole entry): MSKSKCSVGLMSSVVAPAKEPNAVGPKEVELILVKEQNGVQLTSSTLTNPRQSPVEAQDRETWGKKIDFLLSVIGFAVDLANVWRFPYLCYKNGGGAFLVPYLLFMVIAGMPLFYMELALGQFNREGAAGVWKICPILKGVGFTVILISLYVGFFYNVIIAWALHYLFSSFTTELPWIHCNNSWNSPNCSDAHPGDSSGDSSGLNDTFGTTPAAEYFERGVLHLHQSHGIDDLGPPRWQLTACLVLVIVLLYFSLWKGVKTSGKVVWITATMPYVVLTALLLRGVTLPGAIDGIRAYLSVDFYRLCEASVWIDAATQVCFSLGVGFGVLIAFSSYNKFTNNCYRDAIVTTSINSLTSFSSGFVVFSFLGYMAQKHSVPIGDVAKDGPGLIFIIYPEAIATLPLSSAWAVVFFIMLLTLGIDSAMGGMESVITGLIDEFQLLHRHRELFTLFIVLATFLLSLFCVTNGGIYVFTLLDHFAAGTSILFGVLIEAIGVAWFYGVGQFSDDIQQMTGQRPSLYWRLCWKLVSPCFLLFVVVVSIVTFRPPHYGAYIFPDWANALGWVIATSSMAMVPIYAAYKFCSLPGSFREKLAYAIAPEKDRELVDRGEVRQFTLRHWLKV
T1 sequence (P31645 whole entry): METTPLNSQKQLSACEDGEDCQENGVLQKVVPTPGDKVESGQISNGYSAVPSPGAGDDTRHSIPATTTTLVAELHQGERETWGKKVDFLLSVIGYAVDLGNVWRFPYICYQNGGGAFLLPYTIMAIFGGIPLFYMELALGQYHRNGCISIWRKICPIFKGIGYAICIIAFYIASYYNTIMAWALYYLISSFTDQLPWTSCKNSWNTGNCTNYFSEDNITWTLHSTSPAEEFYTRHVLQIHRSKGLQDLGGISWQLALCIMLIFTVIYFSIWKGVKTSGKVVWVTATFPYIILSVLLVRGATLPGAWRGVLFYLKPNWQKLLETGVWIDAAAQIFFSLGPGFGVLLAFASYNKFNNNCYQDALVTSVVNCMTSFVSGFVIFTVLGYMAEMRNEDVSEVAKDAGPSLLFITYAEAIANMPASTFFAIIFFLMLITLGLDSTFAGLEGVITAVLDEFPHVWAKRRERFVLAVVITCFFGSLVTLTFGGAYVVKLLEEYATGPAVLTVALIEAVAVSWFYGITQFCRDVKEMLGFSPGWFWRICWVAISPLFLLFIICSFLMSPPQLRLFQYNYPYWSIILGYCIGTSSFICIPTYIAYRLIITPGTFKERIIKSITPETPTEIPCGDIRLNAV

Row | SMILES | IC50 [1] | IC50 [2] | EDmin [3] | Ki [4] | Ki [5] | Ki [6] | Ki [7] | IC50 [8] | EDmin [9] | EDmin [10]
1 | CN(C)C[C@@H]1C2CCC(C2)[C@H]1c1ccc2ccccc2c1 (stereo partly specified) | 20 nM | 93 nM | > 20 mg/kg | 38 nM | 5.8 nM |  |  |  |  | 
2 | CNC[C@H]1C2CCC(C2)[C@@H]1c1ccc2cc(F)ccc2c1 (stereo partly specified) |  |  |  | 72 nM | 4.4 nM | 316 nM |  |  |  | 
3 | CN(C)C[C@@H]1C2CCC(CC2)[C@@H]1c1ccc(Cl)c(Cl)c1 | 270 nM | 28 nM |  | 7.2 nM | 57 nM |  | 44 nM | 22 nM |  | 
4 | CNC[C@H]1C2CCC(C2)[C@@H]1c1ccc2cc(OC)ccc2c1 (stereo partly specified) |  |  |  | 60 nM | 12 nM | 120 nM |  |  |  | 
5 | CN(C)C[C@H]1C2CCC(C2)[C@@H]1c1ccc2ccccc2c1 (stereo partly specified) | 9 nM | 76 nM | 5 mg/kg | 25 nM | 2.3 nM |  |  |  | 25 mg/kg | 40 mg/kg
6 | COc1ccc2cc([C@H]3C4CCC(C4)[C@@H]3CN(C)C)ccc2c1 (stereo partly specified) |  |  |  | 64 nM | 25 nM | 68 nM |  |  |  | 
7 | CN(C)CC1C2CCC(C2)C1c1cccc2ccccc12 (stereo unspecified) | 93 nM | 1510 nM |  | 430 nM | 52 nM |  |  |  |  | 
8 | CNCC1C2CCC(C2)C1c1ccc2ccccc2c1 (stereo unspecified) | 50 nM | 87 nM | 20 mg/kg | 25 nM | 4.9 nM |  |  |  | 20 mg/kg | 25 mg/kg
9 | CN(C)C[C@H]1C2CCC(C2)[C@@H]1c1ccc2cc(O)ccc2c1 (stereo partly specified) |  |  |  | 6 nM | 47 nM | 50 nM |  |  |  | 
10 | CNC[C@H]1C2CCC(C2)[C@@H]1c1ccc2ccccc2c1 (stereo partly specified) | 9 nM | 86 nM |  | 41 nM | 3.6 nM |  |  |  |  | 
11 | CN(C)C[C@H]1C2CCC(C2)[C@@H]1c1ccc2cc(F)ccc2c1 (stereo partly specified) |  |  |  | 50 nM | 2.6 nM | 385 nM |  |  |  | 
12 | CN(C)CC1C2CCC(C2)C1c1ccc2ccccc2c1 (stereo unspecified) | 10 nM | 95 nM |  | 18 nM | 2.8 nM |  |  |  |  | 
13 | CN(C)C[C@H]1C2CCC(CC2)[C@@H]1c1cccc(Cl)c1 | 303 nM | 165 nM |  | 64 nM | 25 nM |  |  |  |  | 
